Assay results taken from ChEMBL document CHEMBL4406821, “Novel dual inhibitors targeting CDK4 and VEGFR2 synergistically suppressed cancer progression and angiogenesis” (Eur J Med Chem, 2019).
Calls of active or inactive are those of the source. No cut-off for these calls is given here.

Key:
[1] = target: Vascular endothelial growth factor receptor 2 (Homo sapiens, UniProt P35968); assay: Inhibition of recombinant human VEGFR2 (790 to end residues) using myelin ba as substrate at 1 uM incubated for 40 mins by [gamma-33P]-ATP based radiometric assay relative to control
Chain of Vascular endothelial growth factor receptor 2 (P35968 whole entry): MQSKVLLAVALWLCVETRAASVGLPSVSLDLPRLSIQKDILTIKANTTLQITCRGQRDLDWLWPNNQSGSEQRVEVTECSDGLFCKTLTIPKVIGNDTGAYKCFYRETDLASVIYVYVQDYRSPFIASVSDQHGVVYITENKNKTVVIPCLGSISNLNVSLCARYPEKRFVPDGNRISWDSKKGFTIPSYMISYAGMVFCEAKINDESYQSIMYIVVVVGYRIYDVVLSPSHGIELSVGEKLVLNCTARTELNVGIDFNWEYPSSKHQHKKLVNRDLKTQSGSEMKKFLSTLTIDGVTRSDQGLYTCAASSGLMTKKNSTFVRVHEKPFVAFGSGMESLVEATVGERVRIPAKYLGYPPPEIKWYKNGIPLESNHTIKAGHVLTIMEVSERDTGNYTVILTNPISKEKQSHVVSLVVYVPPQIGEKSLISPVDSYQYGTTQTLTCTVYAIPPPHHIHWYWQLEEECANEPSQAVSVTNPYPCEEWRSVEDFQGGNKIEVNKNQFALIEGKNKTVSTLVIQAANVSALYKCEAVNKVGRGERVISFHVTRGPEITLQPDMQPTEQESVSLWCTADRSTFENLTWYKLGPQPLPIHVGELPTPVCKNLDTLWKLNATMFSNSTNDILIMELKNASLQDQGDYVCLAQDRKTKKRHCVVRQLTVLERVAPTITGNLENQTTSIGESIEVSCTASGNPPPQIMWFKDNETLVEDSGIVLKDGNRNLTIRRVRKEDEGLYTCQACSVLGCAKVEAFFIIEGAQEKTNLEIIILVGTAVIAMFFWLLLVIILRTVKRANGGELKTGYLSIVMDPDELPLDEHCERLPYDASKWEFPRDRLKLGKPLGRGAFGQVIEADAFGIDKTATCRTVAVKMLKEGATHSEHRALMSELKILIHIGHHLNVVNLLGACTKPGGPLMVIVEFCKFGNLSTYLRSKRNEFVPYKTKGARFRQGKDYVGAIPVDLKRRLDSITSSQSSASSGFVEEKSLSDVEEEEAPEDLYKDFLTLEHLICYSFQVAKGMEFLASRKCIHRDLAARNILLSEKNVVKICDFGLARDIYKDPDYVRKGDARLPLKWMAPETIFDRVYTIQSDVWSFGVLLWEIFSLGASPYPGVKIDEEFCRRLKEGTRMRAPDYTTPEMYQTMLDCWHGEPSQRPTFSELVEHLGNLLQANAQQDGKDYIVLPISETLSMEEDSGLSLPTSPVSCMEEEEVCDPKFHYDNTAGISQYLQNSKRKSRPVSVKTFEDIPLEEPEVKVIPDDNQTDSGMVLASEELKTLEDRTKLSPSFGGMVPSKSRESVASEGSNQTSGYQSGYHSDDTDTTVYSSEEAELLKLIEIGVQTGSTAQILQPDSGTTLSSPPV
Procedure, shortened: (§1)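 Kinase panel profiling at 1 μM performed by Eurofins KinaseProfiler; percent inhibition reported as mean of two independent experiments.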

HeLa [2] = assay: Antiproliferative activity against human HeLa cells assessed as reduction in cell viability measured after 72 hrs by CCK8 assay; type: functional, cell-based
Procedure, shortened: (§2)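 Cells were seeded at 3×10³ cells/well and exposed to a range of concentrations or vehicle for 72 h. Viability was read by CCK-8 at 450 nm, with DMSO as blank and five replicates per sample. IC50 was calculated from the dose-response.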

T47D = assay: Antiproliferative activity against human T47D cells assessed as reduction in cell viability measured after 72 hrs by CCK8 assay; type: functional, cell-based; procedure, shortened: as §2
SiHa [3] = assay: Antiproliferative activity against human SiHa cells assessed as reduction in cell viability measured after 72 hrs by CCK8 assay; type: functional, cell-based; procedure, shortened: as §2
MDA-MB-231 [4] = assay: Antiproliferative activity against human MDA-MB-231 cells assessed as reduction in cell viability measured after 72 hrs by CCK8 assay; type: functional, cell-based; conditions: MDA-MB-231, 72 h; procedure, shortened: as §2
HUVEC [5] = assay: Antiproliferative activity against HUVEC cells assessed as reduction in cell viability measured after 72 hrs by CCK8 assay; type: functional, cell-based; conditions: Homo sapiens; procedure, shortened: as §2
HUVEC [6] = assay: Antiangiogenic activity against HUVEC cells assessed as reduction in tube formation at 20 to 40 nM incubated for 6 hrs by light microscopy; type: functional, cell-based; conditions: Homo sapiens
Procedure, shortened: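 HUVECs, 4×10⁴ cells/well, were seeded on Matrigel that had been solidified at 37°C for 30 min. Cells were treated with compound or vehicle at 37°C for 6 h. Three random fields were counted and photographed under a light microscope.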

MDA-MB-231 [7] = assay: Induction of cell cycle arrest in human MDA-MB-231 cells assessed as accumulation in G2/M phase at 40 nM incubated for 36 hrs by propidium iodide staining based flow cytometry; type: functional
Procedure, shortened: (§3)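 Cells were treated with graded concentrations for 36 h, then fixed overnight in 70% ice-cold ethanol at 4°C and resuspended in PBS. Staining used 50 µg/ml PI plus 5 µg/ml RNase at 37°C for 30 min. DNA content was analysed by FACS to give G0/G1, S and G2/M fractions.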

HeLa [8] = assay: Induction of cell cycle arrest in human HeLa cells assessed as accumulation in G2/M phase at 40 to 80 nM incubated for 36 hrs by propidium iodide staining based flow cytometry; type: functional; procedure, shortened: as §3
[9] = VRT (0 to t) in Sprague-Dawley rat at 10 mg/kg, iv by HPLC-MS analysis; type: ADME, organism-based; conditions: in vivo
[10] = target: Epithelial discoidin domain-containing receptor 1 (Homo sapiens) (UniProt Q08345); assay: Inhibition of recombinant human DDR1 (492 to end residues) at 1 uM using KKKSPGEYVNIEFG as substrate incubated for 40 mins in presence of [gamma-33P]-ATP by scintillation counting method relative to control; procedure, shortened: as §1
[11] = target: Tyrosine-protein kinase Fgr (Homo sapiens) (UniProt P09769); assay: Inhibition of recombinant human FGR (2 to end residues) at 1 uM using poly(Glu, Tyr) 4:1 as substrate incubated for 40 mins in presence of [gamma-33P]-ATP by scintillation counting method relative to control
[12] = target: Mitogen-activated protein kinase 1 (Homo sapiens) (UniProt P28482); assay: Inhibition of recombinant human full length MAPK2 at 1 uM using myelin basic protein as substrate incubated for 40 mins in presence of [gamma-33P]-ATP by scintillation counting method relative to control
Chain of Mitogen-activated protein kinase 1 (Homo sapiens) (P28482 whole entry): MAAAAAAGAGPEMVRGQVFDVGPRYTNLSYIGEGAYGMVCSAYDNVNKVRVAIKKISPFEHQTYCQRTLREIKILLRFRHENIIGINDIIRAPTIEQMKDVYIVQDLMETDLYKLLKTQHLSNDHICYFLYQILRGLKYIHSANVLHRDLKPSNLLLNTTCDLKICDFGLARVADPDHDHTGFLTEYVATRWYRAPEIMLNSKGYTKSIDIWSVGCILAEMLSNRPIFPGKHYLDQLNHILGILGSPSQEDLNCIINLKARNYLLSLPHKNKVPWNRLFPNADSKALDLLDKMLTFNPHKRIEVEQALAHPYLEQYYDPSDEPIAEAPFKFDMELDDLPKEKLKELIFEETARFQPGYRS
Procedure, shortened: (§4)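 Tested at a single 1 uM in an outsourced commercial kinase-profiling panel, read as percent inhibition. Each value is the mean of two independent experiments.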

[13] = target: Tyrosine-protein kinase HCK (Homo sapiens) (UniProt P08631); assay: Inhibition of recombinant human HCK (230 to 497 residues) at 1 uM using GGMEDIYFEFMGGKKK as substrate incubated for 40 mins in presence of [gamma-33P]-ATP by scintillation counting method relative to control
[14] = target: Insulin receptor (Homo sapiens) (UniProt P06213); assay: Inhibition of recombinant activated human IR (1005 to 1310 residues) at 1 uM using KKKSPGEYVNIEFG as substrate incubated for 40 mins in presence of [gamma-33P]-ATP by scintillation counting method relative to control; procedure, shortened: as §1
Chain of Insulin receptor (Homo sapiens) (P06213 28-758 limits assumed): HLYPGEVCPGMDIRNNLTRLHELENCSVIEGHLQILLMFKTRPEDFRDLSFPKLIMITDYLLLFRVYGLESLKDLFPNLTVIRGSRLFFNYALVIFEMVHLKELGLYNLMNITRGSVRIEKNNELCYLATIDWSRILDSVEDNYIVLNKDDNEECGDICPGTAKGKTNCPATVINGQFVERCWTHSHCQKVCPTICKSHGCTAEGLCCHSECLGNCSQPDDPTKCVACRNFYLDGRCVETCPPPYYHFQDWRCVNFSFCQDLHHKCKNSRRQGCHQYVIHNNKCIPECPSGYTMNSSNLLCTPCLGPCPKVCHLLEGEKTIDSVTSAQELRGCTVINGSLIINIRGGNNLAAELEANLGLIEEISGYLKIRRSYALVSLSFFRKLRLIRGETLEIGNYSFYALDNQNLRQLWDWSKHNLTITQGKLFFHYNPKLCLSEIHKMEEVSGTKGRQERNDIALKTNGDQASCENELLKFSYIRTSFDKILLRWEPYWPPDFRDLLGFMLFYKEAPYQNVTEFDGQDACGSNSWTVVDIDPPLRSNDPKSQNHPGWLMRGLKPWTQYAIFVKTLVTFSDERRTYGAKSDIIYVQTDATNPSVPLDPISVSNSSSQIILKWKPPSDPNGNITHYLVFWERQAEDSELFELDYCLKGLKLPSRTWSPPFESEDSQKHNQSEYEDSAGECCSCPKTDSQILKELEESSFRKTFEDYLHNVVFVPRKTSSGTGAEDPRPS
Chain of Insulin receptor (Homo sapiens) (P06213 763-1382 limits assumed): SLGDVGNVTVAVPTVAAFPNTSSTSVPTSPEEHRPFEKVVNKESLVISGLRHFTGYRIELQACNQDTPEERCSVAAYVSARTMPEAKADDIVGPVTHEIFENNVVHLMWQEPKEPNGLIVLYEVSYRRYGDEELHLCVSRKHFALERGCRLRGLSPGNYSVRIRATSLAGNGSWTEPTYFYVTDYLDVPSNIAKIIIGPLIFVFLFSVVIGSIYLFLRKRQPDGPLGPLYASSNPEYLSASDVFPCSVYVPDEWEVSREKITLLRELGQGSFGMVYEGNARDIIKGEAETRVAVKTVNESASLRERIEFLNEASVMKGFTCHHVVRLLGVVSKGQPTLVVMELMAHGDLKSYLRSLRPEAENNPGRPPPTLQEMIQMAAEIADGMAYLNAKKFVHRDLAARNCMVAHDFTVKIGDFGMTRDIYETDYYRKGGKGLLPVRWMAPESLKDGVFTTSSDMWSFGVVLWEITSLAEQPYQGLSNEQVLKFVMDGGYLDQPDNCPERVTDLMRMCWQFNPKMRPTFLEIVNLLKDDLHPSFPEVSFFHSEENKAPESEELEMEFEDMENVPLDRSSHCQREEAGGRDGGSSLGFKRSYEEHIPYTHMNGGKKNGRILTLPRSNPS

[15] = target: Dual specificity mitogen-activated protein kinase kinase 1 (Homo sapiens) (UniProt Q02750); assay: Inhibition of recombinant human full length MEK1 at 1 uM using as unactive MAPK2 substrate incubated for 40 mins in presence of [gamma-33P]-ATP by scintillation counting method relative to control
[16] = target: Serine/threonine-protein kinase Nek6 (Homo sapiens) (UniProt Q9HC98); assay: Inhibition of recombinant human NEK6 (2 to end residues) at 1 uM using FLAKSFGSPNRAYKK as substrate incubated for 40 mins in presence of [gamma-33P]-ATP by scintillation counting method relative to control
Chain of Serine/threonine-protein kinase Nek6 (Homo sapiens) (Q9HC98 whole entry): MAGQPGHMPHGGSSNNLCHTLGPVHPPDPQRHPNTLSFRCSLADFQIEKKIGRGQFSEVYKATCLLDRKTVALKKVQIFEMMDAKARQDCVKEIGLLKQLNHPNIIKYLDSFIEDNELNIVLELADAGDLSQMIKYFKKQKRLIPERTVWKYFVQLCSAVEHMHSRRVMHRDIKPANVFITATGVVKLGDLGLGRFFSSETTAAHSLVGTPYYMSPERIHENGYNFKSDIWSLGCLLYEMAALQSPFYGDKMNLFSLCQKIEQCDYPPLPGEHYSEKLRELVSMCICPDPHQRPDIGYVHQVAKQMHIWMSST

[17] = target: Serine/threonine-protein kinase PAK 3 (Homo sapiens) (UniProt O75914); assay: Inhibition of recombinant human full length PAK3 at 1 uM using RRRLSFAEPG as substrate incubated for 40 mins in presence of [gamma-33P]-ATP by scintillation counting method relative to control; procedure, shortened: as §4
[18] = target: Serine/threonine-protein kinase PLK1 (Homo sapiens) (UniProt P53350); assay: Inhibition of recombinant human full length PLK1 at 1 uM using casein as substrate incubated for 40 mins in presence of [gamma-33P]-ATP by scintillation counting method relative to control
Chain of Serine/threonine-protein kinase PLK1 (Homo sapiens) (P53350 whole entry): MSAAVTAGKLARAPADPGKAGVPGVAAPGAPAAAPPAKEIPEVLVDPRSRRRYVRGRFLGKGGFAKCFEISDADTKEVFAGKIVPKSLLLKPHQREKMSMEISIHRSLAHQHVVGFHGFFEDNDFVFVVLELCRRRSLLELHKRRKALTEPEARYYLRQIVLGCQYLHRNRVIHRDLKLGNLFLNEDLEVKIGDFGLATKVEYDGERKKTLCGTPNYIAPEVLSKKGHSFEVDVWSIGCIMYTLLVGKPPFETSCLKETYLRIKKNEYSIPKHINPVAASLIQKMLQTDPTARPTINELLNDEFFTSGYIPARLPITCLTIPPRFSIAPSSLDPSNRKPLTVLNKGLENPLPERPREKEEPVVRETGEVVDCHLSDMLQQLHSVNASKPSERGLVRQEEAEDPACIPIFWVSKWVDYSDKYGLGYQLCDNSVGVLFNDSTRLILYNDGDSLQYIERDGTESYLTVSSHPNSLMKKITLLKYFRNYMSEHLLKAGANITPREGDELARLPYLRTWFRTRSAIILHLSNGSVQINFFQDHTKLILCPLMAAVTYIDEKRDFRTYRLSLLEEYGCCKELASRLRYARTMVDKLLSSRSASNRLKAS

[19] = target: Tyrosine-protein kinase TXK (Homo sapiens) (UniProt P42681); assay: Inhibition of recombinant human TXK (256 to end residues) at 1 uM using GEEPLYWSFPAKKK as substrate incubated for 40 mins in presence of [gamma-33P]-ATP by scintillation counting method relative to control; procedure, shortened: as §4
Chain of Tyrosine-protein kinase TXK (Homo sapiens) (P42681 whole entry): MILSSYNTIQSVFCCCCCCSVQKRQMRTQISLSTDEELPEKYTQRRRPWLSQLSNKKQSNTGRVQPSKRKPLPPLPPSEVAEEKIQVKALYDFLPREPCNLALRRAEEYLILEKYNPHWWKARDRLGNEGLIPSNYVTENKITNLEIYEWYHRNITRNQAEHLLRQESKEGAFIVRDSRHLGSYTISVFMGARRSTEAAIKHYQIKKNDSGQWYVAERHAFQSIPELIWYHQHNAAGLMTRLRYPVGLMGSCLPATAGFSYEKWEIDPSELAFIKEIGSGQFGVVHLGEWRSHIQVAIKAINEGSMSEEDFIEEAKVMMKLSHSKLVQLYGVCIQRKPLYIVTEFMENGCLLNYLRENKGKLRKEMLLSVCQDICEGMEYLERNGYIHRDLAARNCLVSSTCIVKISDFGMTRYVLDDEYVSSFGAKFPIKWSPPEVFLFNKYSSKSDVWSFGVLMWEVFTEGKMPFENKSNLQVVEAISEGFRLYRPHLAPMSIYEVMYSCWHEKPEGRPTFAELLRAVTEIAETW

[20] = target: Tyrosine-protein kinase Yes (Homo sapiens) (UniProt P07947); assay: Inhibition of recombinant human full length YES at 1 uM using poly(Glu, Tyr) 4:1 as substrate incubated for 40 mins in presence of [gamma-33P]-ATP by scintillation counting method relative to control
Chain of Tyrosine-protein kinase Yes (Homo sapiens) (P07947 2-543 limits assumed): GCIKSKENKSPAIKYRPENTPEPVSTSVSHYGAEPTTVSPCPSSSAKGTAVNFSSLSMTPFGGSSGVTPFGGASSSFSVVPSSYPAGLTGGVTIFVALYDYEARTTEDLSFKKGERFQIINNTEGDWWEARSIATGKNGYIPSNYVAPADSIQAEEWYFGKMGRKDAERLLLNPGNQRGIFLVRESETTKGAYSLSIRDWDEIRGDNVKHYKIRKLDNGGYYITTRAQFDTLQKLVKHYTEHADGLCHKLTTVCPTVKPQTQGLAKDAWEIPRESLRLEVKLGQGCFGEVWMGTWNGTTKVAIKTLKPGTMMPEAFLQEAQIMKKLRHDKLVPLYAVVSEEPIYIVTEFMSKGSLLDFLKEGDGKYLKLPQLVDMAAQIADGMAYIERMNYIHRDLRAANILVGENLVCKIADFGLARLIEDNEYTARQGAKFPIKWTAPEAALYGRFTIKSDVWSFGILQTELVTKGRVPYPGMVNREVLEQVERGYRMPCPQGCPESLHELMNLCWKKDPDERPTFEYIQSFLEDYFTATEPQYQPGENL

[21] = target: PI3K p110 beta/p85 alpha (Homo sapiens) (UniProt P27986+P42338); assay: Inhibition of recombinant human full length PI3K p110beta/p85alpha at 1 uM using phosphatidylinositol-4, 5-bisphosphate as substrate incubated for 40 mins in presence of [gamma-33P]-ATP by scintillation counting method relative to control; type: protein-complex assay
SiHa [22] = assay: Induction of apoptosis in human SiHa cells assessed as decrease in Bcl2 expression at 40 to 80 nM incubated for 48 hrs by Western blot analysis; type: functional, cell-based
Procedure, shortened: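 Cancer cells were exposed to graded concentrations for 48 h, washed three times in PBS and lysed in RIPA buffer. Immunoblots were probed with anti-Rb, anti-phospho-Rb, anti-Ki67 and anti-Bcl-2, each at 1:1000. β-actin served as loading control.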

SiHa [23] = assay: Antitumor activity against human SiHa cells xenografted in NOD/SCID BALB/c mouse assessed as reduction in tumor weight at 10 to 40 mg/kg, po administered for 21 days; type: functional, organism-based

COc1cc2nccc(Oc3ccc(NC(=O)C4(C(=O)Nc5ccc(F)cc5)CC4)cc3)c2cc1OC [CABOZANTINIB]
inhibition [1]: 101%
IC50 (HeLa [2]): > 10000 nM
IC50 (T47D): 4790 nM
IC50 (SiHa [3]): 7940 nM
IC50 (MDA-MB-231 [4]): 5080 nM
IC50 (HUVEC [5]): 7670 nM
inhibition (HUVEC [6]): Active
Activity (MDA-MB-231 [7]): Active

Cc1ccc(NC(=O)C2(C(=O)Nc3ccc(Nc4ncc(F)c(-c5cc(F)c6nc(C)n(C(C)C)c6c5)n4)cc3)CC2)cc1
inhibition [1]: 95%
IC50 (HeLa [2]): 71.5 to 72 nM
IC50 (T47D): 16 to 16.4 nM
IC50 (SiHa [3]): 50 nM
IC50 (MDA-MB-231 [4]): 38 nM
IC50 (HUVEC [5]): 36 nM
inhibition (HUVEC [6]): Active
Activity (HeLa [8]): Active
VRT(t) [9]: 2 h
inhibition [10]: 73%
inhibition [11]: 55%
inhibition [12]: 0%
inhibition [13]: 66%
inhibition [14]: 27%
inhibition [15]: 7%
inhibition [16]: 2%
inhibition [17]: 0%
inhibition [18]: 23%
inhibition [19]: 0%
inhibition [20]: 31%
inhibition [21]: 12%
Activity (SiHa [22]): Active
inhibition (SiHa [23]): Active
